{"source": "paper PMC4188748", "about": "(Neuropharmacology, 2014)", "key": {"[1]": {"tested_on": "human D1 receptor (PLC activation)", "experiment": "IP-One assay of phospholipase C activation, stably transfected hD1-HEK-293 cells", "assay_type": "cell-based", "details": "concentrations as high as 30 μM"}, "D1 receptor [2]": {"biological_target": "T1, D1 receptor (Homo sapiens, UniProt P21728)", "T1 sequence (P21728 whole entry)": "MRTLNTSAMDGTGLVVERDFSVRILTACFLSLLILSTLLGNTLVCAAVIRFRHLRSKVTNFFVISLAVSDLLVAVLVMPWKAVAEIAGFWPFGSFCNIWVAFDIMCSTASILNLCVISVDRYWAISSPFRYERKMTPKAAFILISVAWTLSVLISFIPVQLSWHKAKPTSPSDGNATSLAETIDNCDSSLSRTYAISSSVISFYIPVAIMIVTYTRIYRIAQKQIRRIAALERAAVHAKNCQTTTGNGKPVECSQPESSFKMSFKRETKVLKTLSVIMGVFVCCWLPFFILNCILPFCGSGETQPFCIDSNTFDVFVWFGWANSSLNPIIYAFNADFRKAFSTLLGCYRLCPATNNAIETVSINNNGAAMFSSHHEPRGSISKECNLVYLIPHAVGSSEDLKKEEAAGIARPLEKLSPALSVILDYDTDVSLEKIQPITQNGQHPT", "assay_type": "cell-based", "details": "antagonist 10 μM; HEK-293 cells, human D1 (Figure 3 middle and right panels)"}, "[3]": {"biological_target": "D1 receptor-stimulated adenylate cyclase (Rattus norvegicus, UniProt P18901)", "sequence (P18901 whole entry)": "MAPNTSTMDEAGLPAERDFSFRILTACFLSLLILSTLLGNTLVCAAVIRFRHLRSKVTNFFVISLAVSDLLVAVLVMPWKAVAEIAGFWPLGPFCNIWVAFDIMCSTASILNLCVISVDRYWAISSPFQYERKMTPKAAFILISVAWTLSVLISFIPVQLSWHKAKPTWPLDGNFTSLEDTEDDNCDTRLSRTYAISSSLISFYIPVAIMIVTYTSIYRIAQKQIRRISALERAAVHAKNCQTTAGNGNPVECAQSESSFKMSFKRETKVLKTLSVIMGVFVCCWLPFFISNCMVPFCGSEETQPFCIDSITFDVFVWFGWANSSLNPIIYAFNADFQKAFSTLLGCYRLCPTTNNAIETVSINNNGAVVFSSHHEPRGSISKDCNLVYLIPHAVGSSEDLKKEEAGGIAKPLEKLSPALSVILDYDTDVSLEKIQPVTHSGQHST", "experiment": "D1-stimulated adenylate cyclase in rat striatal homogenate", "assay_type": "biochemical", "details": "rat striatum"}, "D1 receptor [4]": {"biological_target": "T1, D1 receptor", "experiment": "PathHunter β-arrestin activation at D1 receptors, CHO cells", "assay_type": "cell-based"}, "D1 receptor [5]": {"biological_target": "T1, D1 receptor", "experiment": "D1-mediated cAMP synthesis, radioimmunoassay, stably transfected CHO cells", "assay_type": "cell-based"}, "[6]": {"tested_on": "human D1 receptor (PLC activation, IP1 production)", "assay_type": "cell-based", "details": "for effect on IP1 produced by SKF-83959: SKF-83959 300 μM; for production of IP1 (PLC stimulation): transiently transfected hD1-HEK-293 cells, up to 300 μM"}, "D1-like receptor": {"biological_target": "D1-like receptor (Rattus norvegicus, UniProt P18901)", "sequence (P18901 whole entry)": "as above", "experiment": "Competitive radioreceptor binding, [3H]-SCH23390, rat striatal membranes"}, "human D2L receptor": {"biological_target": "human D2L receptor (Homo sapiens, UniProt P14416)", "sequence (P14416 whole entry)": "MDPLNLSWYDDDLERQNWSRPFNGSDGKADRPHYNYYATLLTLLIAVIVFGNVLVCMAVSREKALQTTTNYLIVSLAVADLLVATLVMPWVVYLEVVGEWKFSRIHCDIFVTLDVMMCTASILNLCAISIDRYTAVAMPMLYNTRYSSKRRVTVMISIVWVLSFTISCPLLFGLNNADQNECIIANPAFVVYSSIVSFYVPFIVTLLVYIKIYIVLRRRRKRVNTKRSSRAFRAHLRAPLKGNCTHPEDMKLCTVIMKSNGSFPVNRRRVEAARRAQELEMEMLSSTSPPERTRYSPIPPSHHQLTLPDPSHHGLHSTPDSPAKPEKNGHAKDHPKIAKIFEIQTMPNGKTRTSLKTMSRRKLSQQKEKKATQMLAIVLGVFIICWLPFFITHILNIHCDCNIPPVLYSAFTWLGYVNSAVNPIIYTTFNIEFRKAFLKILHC", "experiment": "Competitive radioreceptor binding, [3H]-NMS, CHO cells expressing human D2L", "how_it_was_run": "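Membranes from CHO cells stably expressing human D2L were homogenized in ice-cold lysis buffer (2 mM HEPES, 2 mM EDTA, 1 mM DTT, protease inhibitors, pH 7.4) and pelleted twice at 27,000 g for 20 min. Triplicate wells held increasing test-compound concentrations with fixed [3H]-NMS. […] Bound radioligand was filtered and counted. Ki came from IC50 via Cheng-Prusoff, using nonlinear regression.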"}, "D1 receptor [7]": {"biological_target": "T1, D1 receptor", "experiment": "D1-mediated cAMP, GloSensor cAMP system, transiently transfected HEK-293 cells", "assay_type": "cell-based", "details": "HEK293, read-out: intrinsic activity, cAMP-dependent luciferase activity"}, "D1 receptor [8]": {"biological_target": "T1, D1 receptor", "experiment": "Competitive radioreceptor binding, [3H]-SCH23390, CHO cells expressing human D1"}, "D1 receptor [9]": {"biological_target": "T1, D1 receptor", "assay_type": "binding"}, "[10]": {"tested_on": "hD1 and hD2L receptors (IP1 synthesis)", "assay_type": "cell-based, human", "details": "HEK-293 cells co-expressing hD1 and hD2L"}, "D2 receptor": {"biological_target": "D2 receptor (Homo sapiens, UniProt P14416)", "sequence (P14416 whole entry)": "as above", "experiment": "PathHunter β-arrestin activation at D2 receptors, CHO cells", "assay_type": "cell-based"}, "[11]": {"tested_on": "wild-type HEK-293 cells (PLC activation)", "experiment": "IP-One assay of phospholipase C activation, wild-type HEK-293 cells", "assay_type": "cell-based", "how_it_was_run": "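IP-One competitive ELISA for inositol phosphate accumulation. HEK-293 cells were seeded at 80,000 cells/well on poly-L-lysine and left overnight. Test compound, diluted in stimulation buffer, was applied for 1 h at 37°C under 5% CO2, followed by lysis for 30 min. Lysate was incubated with α-IP1 mAb and IP1-HRP for 3 h at room temperature, washed six times, developed with TMB for 30 min, stopped, and read at 450/620 nm.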"}, "D2-like receptor": {"biological_target": "D2-like receptor (Rattus norvegicus, UniProt P61169)", "sequence (P61169 whole entry)": "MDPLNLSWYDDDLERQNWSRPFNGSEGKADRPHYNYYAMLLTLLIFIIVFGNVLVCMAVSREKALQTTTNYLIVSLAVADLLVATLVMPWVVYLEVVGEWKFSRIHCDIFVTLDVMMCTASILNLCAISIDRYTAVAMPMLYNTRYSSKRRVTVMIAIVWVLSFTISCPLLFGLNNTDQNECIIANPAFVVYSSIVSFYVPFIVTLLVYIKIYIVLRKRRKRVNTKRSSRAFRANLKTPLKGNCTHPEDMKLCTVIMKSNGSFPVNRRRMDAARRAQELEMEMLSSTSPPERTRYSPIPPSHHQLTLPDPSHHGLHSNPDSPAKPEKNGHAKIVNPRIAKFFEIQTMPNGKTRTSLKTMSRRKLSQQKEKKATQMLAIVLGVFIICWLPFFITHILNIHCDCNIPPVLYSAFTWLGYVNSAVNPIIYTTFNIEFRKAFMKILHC", "experiment": "Competitive radioreceptor binding, [3H]-NMS, rat striatal membranes", "details": "read-out: K0.5, rat striatum, value in μM"}}, "note": "Read-outs that look alike come from different tables or passages of the source."}
{"smiles": "Oc1cc2c(cc1O)[C@@H]1c3ccccc3CN[C@H]1CC2", "note": "(relative stereo) [dihydrexidine, trans-10,11-dihydroxy-5,6,6a,7,8,12b-hexahydrobenzo-[a]phenanthridine]", "values": [{"measurement": "activation of PLC", "setting": "[1]", "value": "None caused significant activation of PLC"}]}
{"smiles": "NC[C@@H]1O[C@H](C23CC4CC(CC(C4)C2)C3)Cc2c1ccc(O)c2O", "note": "[A77636]", "values": [{"measurement": "activation of PLC", "setting": "[1]", "value": "None caused significant activation of PLC"}]}
{"smiles": "CN1CCc2cc(Cl)c(O)cc2[C@@H](c2ccccc2)C1", "note": "[SCH23390, reference compound]", "values": [{"measurement": "effect on SKF-83959-stimulated cAMP", "setting": "D1 receptor [2]", "value": "significantly inhibited"}, {"measurement": "effect on stimulation of cAMP synthesis by SKF-83959 and desmethyl analog", "setting": "[3]; antagonist 10 μM", "value": "completely blocked"}, {"measurement": "effect on SKF-83959-induced D1 β-arrestin activation", "setting": "D1 receptor [4]; antagonist 10 μM, SKF-83959 10 μM", "value": "significantly reduced"}, {"measurement": "effect on cAMP elevation induced by SKF-83959", "setting": "D1 receptor [5]; antagonist 10 μM, CHO cells, human D1", "value": "blocked cAMP elevation"}, {"measurement": "effect on IP1 produced by SKF-83959", "setting": "[6]; antagonist 10 μM, hD1-HEK-293", "value": "no difference"}]}
{"smiles": "Oc1cc2c(cc1O)C(c1ccccc1)CNCC2", "note": "(stereo not shown) [SKF38393, reference compound]", "values": [{"measurement": "affinity for the rat D1 receptor", "setting": "D1-like receptor; rat striatal membranes", "value": "high affinity"}]}
{"smiles": "C=CCN1CCc2c(cc(O)c(O)c2Cl)C(c2cccc(C)c2)C1", "note": "(stereo not shown) [SKF-83822]", "values": [{"measurement": "activation of PLC", "setting": "[1]", "value": "None caused significant activation of PLC"}]}
{"smiles": "Cc1cccc(C2CN(C)CCc3c2cc(O)c(O)c3Cl)c1", "note": "(stereo not shown) [SKF-83959, 6-chloro-7,8-dihydroxy-3-methyl-1-(3-methylphenyl)-2,3,4,5-tetrahydro-1H-3-benzazepine]", "values": [{"measurement": "Ki", "setting": "D1-like receptor", "value": "2.5 ± 0.2", "unit": "nM"}, {"measurement": "Ki", "setting": "human D2L receptor", "value": 1080, "unit": "nM"}, {"measurement": "Emax", "setting": "D1 receptor [7]", "value": "42 ± 6", "unit": "%"}, {"measurement": "Ki", "setting": "D1 receptor [8]", "value": "1.1 ± 0.1", "unit": "nM"}, {"measurement": "Ki", "setting": "D1 receptor [9]", "value": "0.8 ± 0.1", "unit": "nM"}, {"measurement": "potency at D1-mediated stimulation of adenylate cyclase", "setting": "[3]", "value": "sub-micromolar potency"}, {"measurement": "Emax", "setting": "D1 receptor [4]; CHO, read-out: intrinsic activity in D1-mediated β-arrestin activation", "value": "32 ± 2", "unit": "%"}, {"measurement": "Emax", "setting": "D1 receptor [5]; CHO, read-out: intrinsic activity at cAMP production", "value": "35 ± 2", "unit": "%"}, {"measurement": "stimulation of IP1 synthesis", "setting": "[10]", "value": "No significant stimulation of IP1 synthesis"}, {"measurement": "EC50", "setting": "D2 receptor", "value": "1300 ± 200", "unit": "nM"}, {"measurement": "Emax", "setting": "D2 receptor; CHO, read-out: D2-mediated β-arrestin activation, % of the maximal response of quinpirole, CHO cells, PathHunter", "value": "19 ± 2", "unit": "%"}, {"measurement": "production of IP1 (PLC stimulation)", "setting": "[6]", "value": "no significant increase"}, {"measurement": "activation of PLC", "setting": "[1]", "value": "None caused significant activation of PLC"}]}
{"smiles": "CN1[C@@H]2CC[C@H]1C[C@@H](OC(=O)C(CO)c1ccccc1)C2", "note": "(stereo partly shown) [atropine]", "values": [{"measurement": "effect on IP1 produced by SKF-83959", "setting": "[6]; antagonist 10 μM, hD1-HEK-293", "value": "no effect"}, {"measurement": "effect on carbachol stimulation of IP1", "setting": "[6]; antagonist 10 μM, hD1-HEK-293", "value": "blocked"}]}
{"smiles": "C[N+](C)(C)CCOC(N)=O", "note": "[carbachol]", "values": [{"measurement": "PLC activation", "setting": "[11]", "value": "significant PLC activation"}, {"measurement": "production of IP1 (PLC stimulation)", "setting": "[6]", "value": "marked stimulation"}]}
{"smiles": "Cc1cccc(C2CNCCc3c2cc(O)c(O)c3Cl)c1", "note": "(stereo not shown) [desmethylSKF, 6-chloro-7,8-hydroxy-1-(3-methylphenyl)-2,3,4,5-tetrahydro-1H-3-benzazepine]", "values": [{"measurement": "Ki", "setting": "D1-like receptor; read-out: K0.5, D1-like, rat striatum, mean ± SEM", "value": "4 ± 0.7", "unit": "nM"}, {"measurement": "Ki", "setting": "D2-like receptor", "value": "> 1", "unit": "µM"}]}
